Eleven compounds from ChEMBL document CHEMBL2146414, “Lignan derivatives from Krameria lappacea roots inhibit acute inflammation in vivo and pro-inflammatory mediators in vitro” (J Nat Prod, 2011) can be followed below.

Activity calls are given as the source filed them. The rule behind the calls is not given here.

The test system of test [1] is Mus musculus. Description: Antiinflammatory effect in CD1 mouse ear dermatitis model assessed as reduction in mast cell degranulation at 0.4 umol administered topically per cm'2 of ear measured after 6 hrs post dermatitis induction relative to control. In kind it is functional, organism-based. In short, it runs like this: (§1)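 Male CD-1 mice (28–32 g) anesthetized with ketamine 145 mg/kg ip; right ear (about 1 cm2) given 80 μg croton oil in 15 μL acetone with test substance co-applied in acetone; controls irritant only; left ear untreated. Ears fixed in 10% formalin, paraffin-embedded, 10 μm sections stained hematoxylin-eosin or Giemsa, examined by light microscopy at set times after induction.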

Test [2] has as its system Mus musculus. Put plainly: Antiinflammatory effect in CD1 mouse ear dermatitis model assessed as reduction in leukocyte infiltration-based myeloperoxidase at 0.4 umol administered topically per cm'2 of ear measured after 6 hrs post dermatitis induction relative to control. It is filed as functional, organism-based. The procedure, abridged:
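CD-1 mice, croton oil 80 μg in acetone on right ear with topical test substance; ear punch (6 mm) homogenized in 0.1 M sodium acetate pH 4.2 with 0.1% HTAB, centrifuged 15000g 5 min; supernatant myeloperoxidase measured with TMB (2.83 mM) and 0.7 mM H2O2, 5 min at 25 °C, stopped with acetic acid, A620; duplicates; units = nM TMB oxidized/min.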

Test [3] relates to Mus musculus. Put plainly: Antiinflammatory effect in CD1 mouse ear dermatitis model assessed as reduction in cellular changes at 0.4 umol administered topically per cm'2 of ear measured after 6 hrs post dermatitis induction relative to control. In kind it is functional, organism-based. The procedure, abridged: as §1
Test [4] deals with Mus musculus. Description: Antiinflammatory effect in CD1 mouse ear dermatitis model assessed as preservance of mast cell degranulation at 0.4 umol administered topically per cm'2 of ear measured after 6 hrs post dermatitis induction relative to control. It is filed as functional, organism-based. The procedure, abridged: as §1
In test [5] the target is T1, Peroxisome proliferator-activated receptor gamma (Homo sapiens) (UniProt P37231).
T1 sequence (whole entry): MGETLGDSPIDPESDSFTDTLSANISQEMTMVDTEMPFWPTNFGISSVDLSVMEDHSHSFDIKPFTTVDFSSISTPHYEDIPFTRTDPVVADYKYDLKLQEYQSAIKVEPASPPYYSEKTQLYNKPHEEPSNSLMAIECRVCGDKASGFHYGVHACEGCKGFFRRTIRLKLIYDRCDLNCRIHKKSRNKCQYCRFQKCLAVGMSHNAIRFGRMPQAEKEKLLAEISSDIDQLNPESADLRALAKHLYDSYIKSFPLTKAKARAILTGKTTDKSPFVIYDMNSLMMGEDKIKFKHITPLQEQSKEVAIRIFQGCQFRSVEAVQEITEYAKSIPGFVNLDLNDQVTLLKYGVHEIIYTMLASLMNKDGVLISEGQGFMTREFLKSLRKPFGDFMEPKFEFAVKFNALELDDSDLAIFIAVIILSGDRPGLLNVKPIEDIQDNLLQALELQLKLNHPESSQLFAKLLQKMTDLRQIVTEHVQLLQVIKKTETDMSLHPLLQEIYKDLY
Put plainly: Activation of PPARgamma transfected in HEK293 cells at 10 uM after 18 hrs by firefly luciferase reporter gene-based luminescence assay. In kind it is cell-based.

Test [6] concerns Mus musculus. Put plainly: Antiinflammatory effect in CD1 mouse ear dermatitis model assessed as reduction in vascular changes at 0.4 umol administered topically per cm'2 of ear measured after 6 hrs post dermatitis induction relative to control. It is filed as functional, organism-based. In short, it runs like this:
as §1

Test [7] has as its system Radical scavenging activity. Description: Antioxidant activity assessed as DPPH free radical scavenging activity after 30 mins by spectrophotometry. It is filed as functional. (In general: The DPPH test is a chemical assay of radical scavenging.)

As to `C/C=C/c1ccc2c(c1)[C@@H](C)[C@H](c1ccc(O)cc1)O2`, the inhibition result in the test on Mus musculus [1], in the test with Mus musculus [2], with Mus musculus [3], in the test with Mus musculus [4] and in the test with Mus musculus [6] was “Active” throughout. The result in test [5] was inactive.
In the case of `C[C@@H]1[C@H](C)[C@@H](c2ccc(O)cc2)O[C@@H]1c1ccc(O)cc1`, the result in test [5] was inactive.
The same measure, in the same setting: the entry for `C[C@@H]1[C@H](C)[C@@H](c2ccc(O)cc2)O[C@H]1c1ccc(O)cc1` is “inactive”; for `C/C=C/c1ccc2oc(-c3ccc(O)cc3)c(C)c2c1` [RATANIAPHENOL II] it is “inactive”.
As for `COc1ccc(-c2cc3cc(CCCO)ccc3o2)c(O)c1`, the inhibition result with Mus musculus [1], with Mus musculus [2], with Mus musculus [3], in the test with Mus musculus [4] and in the test on Mus musculus [6] was “Active” each time. Besides, the values for the IC50 entry in test [7] and in test [7] (read-out: IC50) were “Dose-dependent effect” and 42.3 µM, respectively. The outcome in test [5] was inactive.
As for `C/C=C/c1ccc2c(c1)[C@H](CO)[C@@H](c1ccc(O)cc1)O2`, the result in test [5] was inactive.
Consider `C/C=C/c1ccc2oc(-c3ccc(O)cc3O)cc2c1`, for which the IC50 entry in test [7] is “Dose-dependent effect”; in test [7] (read-out: IC50) it was 22.1 µM. The outcome in test [5] was inactive.
The corresponding values for `COc1cc(O)ccc1-c1cc2cc(CCCO)ccc2o1` are “Dose-dependent effect”, 37.7 µM and “inactive”.
As for `C/C=C/c1ccc2oc(-c3ccc(O)cc3)cc2c1`, the result in test [5] was inactive.
On to `C/C=C/c1ccc2oc(-c3ccc(O)cc3OC)cc2c1` [RATANIAPHENOL III], for which the half-inhibitory concentration (IC50) entry is “Dose-dependent effect” in test [7] and 36.3 µM in test [7] (read-out: IC50). Besides, in test [5], the outcome was inactive.
For `C/C=C/c1ccc2oc(-c3ccc(OC)cc3O)cc2c1` [RATANIAPHENOL I] the same measures were “Dose-dependent effect”, 24.2 µM and “inactive”.

Usually IC50 stands for the concentration at which inhibition is half-maximal.
